{
  "source": "the RNAGym collection of RNA variant scans (doi:10.1126/science.aae0568)",
  "parents": {"B1": {"name": "tRNA (parent)", "chain": "GUUCCGUUGGCGUAAUGGUAACGCGUCUCCCUCCUAAGGAGAAGACUGCGGGUUCGAGUCCCGUACGGAACG"}},
  "note": "Fewer inactive variants are shown than the library holds.",
  "data": [
    {"variants_of": "B1", "experiment": "yeast fitness relative to wild type (ratio to wild type); higher = fitter; tRNA-Arg(CCU), competitive growth, 37 C, YPD", "how_it_was_run": "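Changes in genotype frequencies gave Darwinian fitness relative to wild type. Frequencies were read by 100-nucleotide paired-end sequencing of gene amplicons before and after pooled Saccharomyces cerevisiae strains, carrying tRNA-Arg(CCU) gene variants at the native locus, were competed in YPD at 37°C for 24 hours in six replicates. A genotype was kept only with ≥ 100 starting reads, and estimates < 0.5 were set to 0.5.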", "values": [
      {"variant": "U47C G68C", "yeast fitness": 0.742},
      {"variant": "U3C C22G G67U", "yeast fitness": 0.538},
      {"variant": "U19A A37U A43G A57G", "yeast fitness": 0.594},
      {"variant": "G6C U7G G17C C49U G58C C61A A65U", "yeast fitness": "≤ 0.5"},
      {"variant": "G39A G68A", "yeast fitness": 0.853},
      {"variant": "C4A U7A A14G G17C G56A C62U", "yeast fitness": "≤ 0.5"},
      {"variant": "C4A U16C", "yeast fitness": 0.702},
      {"variant": "G12C A20U G25A A36G C46A U54A A70U", "yeast fitness": "≤ 0.5"},
      {"variant": "C4U C31U C61G", "yeast fitness": 0.58},
      {"variant": "U3A G6A G12A A20G C22G U26A G48C G68U", "yeast fitness": "≤ 0.5"},
      {"variant": "A42G C46U", "yeast fitness": 0.974},
      {"variant": "G12C G58C C60A A65C", "yeast fitness": "≤ 0.5"},
      {"variant": "U8C C30G C33G", "yeast fitness": "≤ 0.5"},
      {"variant": "C29A C34G A42C C49G G68A", "yeast fitness": "≤ 0.5"},
      {"variant": "C4G U8C G25A A42U A69C", "yeast fitness": "≤ 0.5"},
      {"variant": "C5G C11A U16A A21U G67A", "yeast fitness": "≤ 0.5"},
      {"variant": "G6C A43C G50A A70U", "yeast fitness": 0.519},
      {"variant": "G38C A65U C66U", "yeast fitness": 0.657},
      {"variant": "G6C A14G A20C G68C", "yeast fitness": "≤ 0.5"},
      {"variant": "C30U G51A C55A", "yeast fitness": 0.686},
      {"variant": "G6A C30A A45U", "yeast fitness": 0.667},
      {"variant": "U8C G25A A36C A70G", "yeast fitness": 0.624},
      {"variant": "C4U A20U C61G", "yeast fitness": "≤ 0.5"},
      {"variant": "U16A A20U C24G C33G C61A", "yeast fitness": "≤ 0.5"},
      {"variant": "G10C C27U A40U A45U G48A C55U C66U", "yeast fitness": 0.591},
      {"variant": "U8C G23C", "yeast fitness": 0.642},
      {"variant": "U3G C11U", "yeast fitness": 0.748},
      {"variant": "U16A U35A A57G C62G", "yeast fitness": "≤ 0.5"},
      {"variant": "U7A G10C", "yeast fitness": 0.617},
      {"variant": "A14U G18C G39C C49G C61U", "yeast fitness": "≤ 0.5"},
      {"variant": "C11U C34U G38A G44C", "yeast fitness": 0.541},
      {"variant": "C29G A40U G44A", "yeast fitness": "≤ 0.5"},
      {"variant": "C11U G18C C31A", "yeast fitness": "≤ 0.5"},
      {"variant": "C11G C31A A42G A43G G68C", "yeast fitness": "≤ 0.5"},
      {"variant": "U3C G12A", "yeast fitness": 0.963},
      {"variant": "A40C A43G C60U C61U", "yeast fitness": "≤ 0.5"},
      {"variant": "A37G G67C", "yeast fitness": 0.79},
      {"variant": "C55G A57U G67A", "yeast fitness": "≤ 0.5"},
      {"variant": "C31G G41A G63U", "yeast fitness": 0.609},
      {"variant": "A40G A69U", "yeast fitness": 1.06},
      {"variant": "G12A C29A C60U", "yeast fitness": "≤ 0.5"},
      {"variant": "G10C C27U A40U A45U", "yeast fitness": "≤ 0.5"},
      {"variant": "U19G U32G", "yeast fitness": 0.62},
      {"variant": "G25A C62A A65C", "yeast fitness": 0.517},
      {"variant": "G23C C29G G63C C66G", "yeast fitness": "≤ 0.5"},
      {"variant": "C34G A37U C49G", "yeast fitness": 0.576},
      {"variant": "U8G C24G U59A C60A", "yeast fitness": "≤ 0.5"},
      {"variant": "A43C C46U G56C", "yeast fitness": 0.506},
      {"variant": "U2A C11U U19G A42U G48A", "yeast fitness": "≤ 0.5"},
      {"variant": "U3A C4U U7A C24U C61A C62G A65G", "yeast fitness": "≤ 0.5"},
      {"variant": "A20G A40G", "yeast fitness": 0.888},
      {"variant": "C22A A36G A42G", "yeast fitness": "≤ 0.5"},
      {"variant": "C24A C33A C34A C62A", "yeast fitness": "≤ 0.5"},
      {"variant": "C5G U16A C27G A42C A65C", "yeast fitness": "≤ 0.5"},
      {"variant": "U13A C55U A69C", "yeast fitness": 0.599},
      {"variant": "C5G U59G C66U", "yeast fitness": "≤ 0.5"},
      {"variant": "C11G A14U G17A A36G G41A C55G C61A", "yeast fitness": "≤ 0.5"},
      {"variant": "C11U A21U C27A", "yeast fitness": 0.576},
      {"variant": "C30A A40U G58U", "yeast fitness": "≤ 0.5"},
      {"variant": "C27G G39A C46U", "yeast fitness": 0.74},
      {"variant": "U16A C27G", "yeast fitness": 0.548},
      {"variant": "G25A C60A C66U", "yeast fitness": "≤ 0.5"},
      {"variant": "U35C A36U G38A C46A U54C", "yeast fitness": "≤ 0.5"},
      {"variant": "G17C C61U C62U C66A", "yeast fitness": 0.593},
      {"variant": "G17A U32G", "yeast fitness": 0.572},
      {"variant": "G9C A37G C62U", "yeast fitness": "≤ 0.5"},
      {"variant": "U2A U53G", "yeast fitness": "≤ 0.5"},
      {"variant": "A14U C24G G41A G44A U53A A57G C66U", "yeast fitness": 0.529},
      {"variant": "U7C C11G U13A C29U A69U", "yeast fitness": "≤ 0.5"},
      {"variant": "C11U U47A", "yeast fitness": 0.808},
      {"variant": "C4A G18A C34G C66U", "yeast fitness": "≤ 0.5"},
      {"variant": "C11G U16C A21U", "yeast fitness": "≤ 0.5"},
      {"variant": "U2G C34U", "yeast fitness": 0.616},
      {"variant": "C4G A14C A20G", "yeast fitness": 0.619},
      {"variant": "C4U A14G A45C", "yeast fitness": 0.542},
      {"variant": "C22G U32C A69U", "yeast fitness": 0.705},
      {"variant": "G6A A57C", "yeast fitness": 0.627},
      {"variant": "G6C G63C A69G", "yeast fitness": "≤ 0.5"},
      {"variant": "A20C C29A", "yeast fitness": 0.635},
      {"variant": "C30A C49A C66U", "yeast fitness": "≤ 0.5"},
      {"variant": "A20U G25A C49G", "yeast fitness": 0.619},
      {"variant": "C5U A43C", "yeast fitness": 0.813},
      {"variant": "A15U C22G G52A", "yeast fitness": "≤ 0.5"},
      {"variant": "A21U A40U", "yeast fitness": 0.728}
    ]}
  ]
}
